Assay results: ChEMBL document CHEMBL4138314, “Synthesis and Evaluation of N-Phenyl-3-sulfamoyl-benzamide Derivatives as Capsid Assembly Modulators Inhibiting Hepatitis B Virus (HBV)” (J Med Chem, 2018)
Converted amounts (≈) assume the structure as drawn. The source made the active and inactive calls. No cut-off for these calls is given here.

Assays:
Hepatitis B virus [1] = test: Induction of HBV capsid core protein CP149 aggregation assessed as ratio between area under the curve for observed amount of core dimer and area under the curve for aggregated core protein at 20 uM after 24 hrs by size exclusion chromatographic analysis
Outline: (§1)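 Recombinant HBV core assembly domain (aa 1–149, Cp149) was incubated with compound at 20 µM for 24 h, with a no-compound control run in parallel. Size exclusion chromatography gave the ratio of Cp149 dimer AUC to aggregated Cp149 AUC.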

[2] = Cytotoxicity against human HepG2 cells after 4 days by resazurin assay; format: cell-based
Hepatitis B virus [3] = test: Antiviral activity against Hepatitis B virus infected in human HepG2.117 cells assessed as inhibition of viral DNA level after 3 days by real time PCR; format: functional, organism-based; details: HepG2.117, 72 h
HBV genotype D [4] = test: Antiviral activity against HBV genotype D infected in human HepG2.2.15 cells assessed as inhibition of viral DNA level treated twice for 3 days measured after 6 days by real time PCR; format: functional, organism-based; details: for EC50: Hepatitis B virus; for Activity: hepatitis B virus genotype D
[5] = Kinetic solubility of the compound at pH 7.4 after 4 hrs by UPLC-UV analysis; format: physicochemical; details: buffer, read-out: Kinetic_solubility
[6] = Drug metabolism in human liver microsomes at 1 uM after 15 mins by LC-MS/MS analysis; format: ADME, microsome; details: read-out: Drug metabolism
Outline: (§2)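 Compound incubated 15 min with human or mouse liver microsomes; stability expressed as percent turnover (metabolised) at 15 min.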

[7] = target: 5-hydroxytryptamine receptor 2B (Homo sapiens, UniProt P41595); test: Antagonist activity at 5-HT2B (unknown origin); format: functional
Outline: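 Receptor/ion channel/transporter panel of 80 targets screened at 10 µM, giving percent effect at 5-HT2B; follow-up 5-HT2B functional testing in agonist and antagonist modes, with antagonist IC50 determined.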

[8] = Drug metabolism in mouse liver microsomes at 1 uM after 15 mins by LC-MS/MS analysis; format: ADME, microsome; details: read-out: Drug metabolism; outline: as §2
HBV genotype D [9] = test: Antiviral activity against HBV genotype D infected in chimeric mouse with humanized liver assessed as log reduction in viral DNA level in serum at 0.03 mg/kg, po qd for 28 days by RT-PCR method; format: functional, hepatitis B virus genotype D
Outline: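 HBV genotype D-infected chimeric mice with humanized liver (human hepatocyte replacement index ≥70%, judged by serum human albumin). Dosing was once daily for 28 days: test article 200 mg/kg s.c., entecavir 0.03 mg/kg oral as positive control, and oral saline as negative control. The read-out was serum HBV DNA (copies/mL), given as mean log change from baseline at day 29.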

[10] = (§3) Cytotoxicity against human HepG2 cells after 4 to 6 days by resazurin assay; format: cell-based; details: HepG2 cells
[11] = target: Core antigen (Hepatitis B virus) (UniProt Q03732); test: Induction of HBV Maleimidyl BoDIPY-FL-labeled capsid Cp*150 mutant aggregation incubated for 30 mins measured every 10 secs for 30 mins by fluorescence quenching assay
[12] = Cytotoxicity against human HepG2 cells after 6 days by resazurin assay; format: cell-based
Hepatitis B virus [13] = test: Induction of HBV capsid core protein CP149 aggregation assessed as large aberrant structure formation at 20 uM after 24 hrs by size exclusion chromatographic analysis; outline: as §1
HepG2 = test: as §3; format: cell-based; details: hepg2
[14] = Drug metabolism in human primary hepatocytes assessed as cleavage of N-phenylamide; format: ADME, cell-based, Hepatocyte
Outline: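 Compound incubated with primary hepatocytes and checked for cleavage of the N-phenylamide bond.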

Chain of Core antigen (Hepatitis B virus) (Q03732 as listed by the source): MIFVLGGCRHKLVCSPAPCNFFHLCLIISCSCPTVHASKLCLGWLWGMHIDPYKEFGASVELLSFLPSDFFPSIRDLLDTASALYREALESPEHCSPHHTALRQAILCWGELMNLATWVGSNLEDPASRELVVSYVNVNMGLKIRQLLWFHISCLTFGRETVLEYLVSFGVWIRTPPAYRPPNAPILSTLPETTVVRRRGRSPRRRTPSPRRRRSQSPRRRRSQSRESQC
Chain of 5-hydroxytryptamine receptor 2B (P41595 whole entry): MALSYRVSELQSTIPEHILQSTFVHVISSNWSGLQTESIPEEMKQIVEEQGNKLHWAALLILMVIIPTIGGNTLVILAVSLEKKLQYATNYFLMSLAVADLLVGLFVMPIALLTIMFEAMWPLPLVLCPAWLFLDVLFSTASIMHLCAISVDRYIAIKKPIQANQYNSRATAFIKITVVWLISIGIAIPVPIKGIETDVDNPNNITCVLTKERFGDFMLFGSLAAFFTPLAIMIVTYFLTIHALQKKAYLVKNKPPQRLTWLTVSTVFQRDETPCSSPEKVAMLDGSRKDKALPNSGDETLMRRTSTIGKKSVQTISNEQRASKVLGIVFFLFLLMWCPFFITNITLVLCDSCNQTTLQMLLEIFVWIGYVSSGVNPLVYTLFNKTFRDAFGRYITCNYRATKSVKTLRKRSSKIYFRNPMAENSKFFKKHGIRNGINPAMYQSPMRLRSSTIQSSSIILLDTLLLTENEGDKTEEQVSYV

EC50 (Hepatitis B virus [3]) [nM] | EC50 (HBV genotype D [4]) [nM] | solubility kinetic at 4 h [5] [µM] | metabolised at 0.25 h, 1 µM [6] [%] | metabolised at 0.25 h, 1 µM [8] [%] | SMILES | Ratio (Hepatitis B virus [1]) | CC50 at 96 h [2] [nM] | IC50 [7] [nM] | log(activity) (HBV genotype D [9]) | CC50 [10] [nM] | Activity [11] | CC50 at 144 h [12] [nM] | Activity (HBV genotype D [4]) | Activity (Hepatitis B virus [13]) | EC20 (HepG2) [nM] | Drug metabolism [14]
2790 | 1400 | 13 (≈ 4.92 µg/mL) | 31 | 96 | CC(C)NS(=O)(=O)c1cccc(C(=O)Nc2ccc(F)c(C(C)C)c2)c1 |  |  |  |  | 29800 |  |  |  |  |  | 
910 | 320 | 31 (≈ 11.7 µg/mL) | 27 | 61 | CC(C)NS(=O)(=O)c1cccc(C(=O)Nc2ccc(F)c(C3CC3)c2)c1 |  |  |  |  | 35200 |  |  |  |  |  | 
980 | 810 | > 100 | 13 | 27 | N#Cc1cc(NC(=O)c2cccc(S(=O)(=O)N[C@H]3CCOC3)c2)ccc1F |  |  |  |  | > 50000 |  |  |  |  |  | 
1650 | 2740 | > 100 | 0 | 77 | Cc1c(F)ccc(NC(=O)c2cccc(S(=O)(=O)NC3(C)COC3)c2)c1C |  |  |  |  | > 25000 |  |  |  |  |  | 
1910 | 3060 | > 100 | 1 | 78 | Cc1cc(NC(=O)c2cccc(S(=O)(=O)NC3(C)COC3)c2)c(C)cc1F |  |  |  |  | > 25000 |  |  |  |  |  | 
2660 | 2330 | > 100 | 20 | 35 | COc1cc(NC(=O)c2cccc(S(=O)(=O)N[C@H]3CCOC3)c2)ccc1F |  |  |  |  | > 25000 |  |  |  |  |  | 
510 | 380 | > 100 | 5 | 42 | O=C(Nc1ccc(F)c(F)c1)c1cccc(S(=O)(=O)N[C@H]2CCOC2)c1 |  |  |  |  | > 50000 |  |  |  |  |  | 
2590 | 310 | 15 (≈ 5.47 µg/mL) | 31 | 88 | CCc1cc(NC(=O)c2cccc(S(=O)(=O)NC(C)C)c2)ccc1F |  |  |  |  | 28500 |  |  |  |  |  | 

Second part, the compound before the results:

SMILES | EC50 (Hepatitis B virus [3]) [nM] | EC50 (HBV genotype D [4]) [nM] | solubility kinetic at 4 h [5] [µM] | metabolised at 0.25 h, 1 µM [6] [%] | metabolised at 0.25 h, 1 µM [8] [%] | Ratio (Hepatitis B virus [1]) | CC50 at 96 h [2] [nM] | IC50 [7] [nM] | log(activity) (HBV genotype D [9]) | CC50 [10] [nM] | Activity [11] | CC50 at 144 h [12] [nM] | Activity (HBV genotype D [4]) | Activity (Hepatitis B virus [13]) | EC20 (HepG2) [nM] | Drug metabolism [14]
O=C(Nc1ccc(F)cc1)c1cccc(C(=O)NC2CCCCC2)c1 | > 25000 | > 100000 | < 0.4 | 56 | 93 | 6.4 | > 100000 | 90 |  |  |  |  |  |  |  | 
C=C1[C@H](CO)[C@@H](O)C[C@@H]1n1cnc2c(=O)[nH]c(N)nc21.O [ENTECAVIR] |  |  |  |  |  |  |  |  | 3.03 |  |  |  |  |  |  | 
Cc1c(F)ccc(NC(=O)c2cccc(S(=O)(=O)N[C@H]3CCOC3)c2)c1F | 780 | 290 | > 100 | 25 | 66 |  |  |  |  | > 25000 |  |  |  |  |  | 
Cc1cc(NC(=O)c2cccc(S(=O)(=O)NC(C)C)c2)ccc1F | 150 | 70 | 41 (≈ 14.4 µg/mL) | 26 | 80 |  |  |  |  | 47500 | Active |  |  |  |  | 
Cc1cc(NC(=O)c2cccc(S(=O)(=O)N[C@H]3CCOC3)c2)c(F)cc1F | 3300 | 2220 | > 100 | 17 | 69 |  |  |  |  | > 25000 |  |  |  |  |  | 
CCN(CC)S(=O)(=O)c1ccc(Cl)c(C(=O)Nc2ccccc2)c1 |  | 1040 |  | 80 |  | 0.7 |  |  |  |  |  | > 25000 | Dose-dependent effect | inactive |  | 
O=C(Nc1ccccc1)c1cc(S(=O)(=O)N2CCCCC2)c(Cl)cc1Cl |  | 500 | 2 (≈ 0.827 µg/mL) | 99 | 100 | 0.2 |  |  |  |  | Active | > 25000 | Dose-dependent effect | inactive |  | 
Cc1c(NC(=O)c2cccc(S(=O)(=O)N[C@H]3CCOC3)c2)ccc(F)c1F | 1910 | 3630 | > 100 | 37 | 68 |  |  |  |  | > 25000 |  |  |  |  |  | 
O=C(Nc1ccc(F)cc1)c1ccc(Cl)c(S(=O)(=O)N2CCCCCC2)c1 |  | 660 | 1 (≈ 0.411 µg/mL) | 98 | 100 | 0.01 |  |  |  |  | Active | 17000 | Dose-dependent effect | inactive |  | 
O=C(Nc1ccc2ccccc2c1)c1cc(S(=O)(=O)NC2CCCCC2)ccc1F | > 25000 | 12700 | < 0.2 | 36 | 56 | 7.5 | 13000 |  |  |  | inactive |  |  |  |  | 
O=C(Nc1nccs1)c1cc(S(=O)(=O)NC2CCCCC2)ccc1F | > 25000 | 29300 | > 100 | 85 | 100 | 9.7 | > 25000 |  |  |  | inactive |  |  |  |  | 
O=C(Nc1ccncc1)c1cc(S(=O)(=O)NC2CCCCC2)ccc1F | 16300 | 5300 | > 100 | 68 | 75 | 6 | > 25000 |  |  |  | inactive |  |  |  |  | 
CC(C)NS(=O)(=O)c1cccc(C(=O)Nc2ccc(F)c(F)c2)c1 | 400 | 210 | > 100 | 18 | 60 |  |  | 230 |  |  | Active |  |  |  | 1000 | 
Cc1ccccc1NC(=O)c1cccc(S(=O)(=O)NC2CCCCC2)c1 |  | 4180 |  | 86 |  |  |  |  |  |  |  | > 25000 |  |  |  | 
Cc1cc(NC(=O)c2cccc(S(=O)(=O)NC3(C)COC3)c2)ccc1F | 300 | 120 | > 100 | 7 | 65 |  |  |  |  | 47100 | Active |  |  |  |  | Metabolite_Detected
O=C(Nc1ccccc1)c1ccc(F)c(S(=O)(=O)NC2CCCCC2)c1 |  | 2230 |  | 100 |  |  |  |  |  |  |  | 16400 | Dose-dependent effect |  |  | 
O=C(Nc1ccccc1)c1cccc(S(=O)(=O)NC2CCCC2)c1 |  | 600 | 91 (≈ 31.3 µg/mL) | 94 | 98 | 0.3 |  |  |  |  | Active | 27200 | Dose-dependent effect | inactive |  | 
